Sampled rows, rich in hits. Any-hit rate of the full collection: about 3%.
CHRM4 PAM: potentiates acetylcholine response at human M4 receptor; P08173; CHO-K1 hM4/Gqi5, Fluo-8 calcium fluorescence, ACh EC20; 0% = ACh EC20, 100% = maximal ACh; activation, % at 3 µM; 0.4% of 360,000 active; AID 624126;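 active = activation above its plate's cutoff, the mean activation of sample wells plus 3 SD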
Target sequence (P08173 whole entry, looked up): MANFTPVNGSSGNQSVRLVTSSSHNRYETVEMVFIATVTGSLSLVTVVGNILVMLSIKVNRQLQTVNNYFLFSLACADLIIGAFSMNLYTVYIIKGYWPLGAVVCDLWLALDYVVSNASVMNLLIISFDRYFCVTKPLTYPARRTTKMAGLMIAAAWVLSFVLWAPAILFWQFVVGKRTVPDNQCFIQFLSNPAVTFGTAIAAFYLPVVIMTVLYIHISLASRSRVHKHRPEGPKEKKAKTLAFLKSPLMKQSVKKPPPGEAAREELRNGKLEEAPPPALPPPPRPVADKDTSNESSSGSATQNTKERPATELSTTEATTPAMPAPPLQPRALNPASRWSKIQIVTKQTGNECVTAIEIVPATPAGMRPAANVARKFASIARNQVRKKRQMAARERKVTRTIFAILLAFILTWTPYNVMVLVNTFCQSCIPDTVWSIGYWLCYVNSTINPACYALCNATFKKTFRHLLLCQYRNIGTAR
M4 ag: agonists of human muscarinic M4 receptor (CHRM4) | CHO-K1 hM4/Gqi5, Fluo-8 calcium fluorescence; vehicle 0%, full acetylcholine response 100% | activation, % at 3 µM | 0.14% of 360,000 active;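 active = activation above the run mean over all test wells plus 3 SD, cut at about 32% in these data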;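 also: peak over basal fluorescence ratio per well then scaled between controls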
TAAR1 agonist: human TAAR1 agonism; 0.99% of 360,000 active; CHO RD-HGA16 TAAR1, Fluo-8 calcium fluorescence; vehicle wells 0%, saturating PEA agonist 100%; activation, % at 3 µM; Q96RJ0;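 active = activation above the mean activation of all test compounds in the run plus 3 SD, cut at about 38% in these data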
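Signal – calcium-sensitive Fluo-8 signal, excitation 470-495, emission 515-575 nm · System – RD-HGA16 (CHO) cells co-expressing Gα16 and hTAAR1 · Incubation – 17-24 h seeding, 75 min 37 °C dye, 30 min RT · Compound dosing – 3 µM single concentration · Repeats – no replicates (n 1)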
TAAR1 antagonist: human TAAR1 antagonism | Q96RJ0 | CHO RD-HGA16 TAAR1, Fluo-8 calcium fluorescence, antagonist | inhibition, % at 3 µM | 1.5% of 360,000 active | AID 624466;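 active = inhibition above a per-plate cutoff, the mean inhibition of test compounds on that plate plus 3 SD, cut at about 49% in these data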
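Test system: RD-HGA16 CHO cells with stable hTAAR1 and Gα16 / Probe or stimulus: EC80 β-phenethylamine stimulus / Times: seeding 17-24 h prior, 75-min 37 °C, 30-min RT dye loading / Detection: Fluo-8 calcium-sensitive fluorescence / Read-out basis: % inhibition scaled between DMSO and EC80 PEA controls / Repeats: singlicate, one well per test compound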
CHRM4 antagonist: antagonists of human muscarinic M4 receptor (CHRM4); 0.73% of 360,000 active; P08173; AID 624125; CHO-hM4 cells, ACh EC80, Fluo-8 calcium fluorescence; inhibition, % at 3 µM;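 active = inhibition above its plate's cutoff, the mean inhibition of sample wells plus 3 SD, cut at about 27% in these data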
Of the large screens only hits and unclear results are named; the others gave an inactive call.

CCCCCCC1NC(C(=O)O)CS1 (configuration not stated)	CHRM4 PAM 18
COc1ccccc1CNC(=O)Nc1nc(C(N)Cc2ccc(Cl)cc2)cs1 (configuration not stated)	TAAR1 agonist 45, TAAR1 antagonist 51, CHRM4 antagonist 27
Cc1ccc(OC(=O)CCS(=O)(=O)c2ccc(C)cc2)cc1	CHRM4 PAM 18
CCCS(=O)(=O)NC(=O)C1(C)CCCN(C(=O)c2ccc3ccccc3c2)C1 (configuration not stated)	CHRM4 PAM 17
COC(=O)c1cc(Br)c(=O)n(-c2nccs2)c1	CHRM4 PAM 28.1
COc1ccc(C(c2nnnn2C2CCCCC2)N2CCN(C/C=C/c3ccccc3)CC2)cc1 (configuration not stated)	CHRM4 antagonist 30.8
CCCCC(=O)N1CCN(c2nc3ccc(Br)cc3s2)CC1	CHRM4 PAM 19
COC(=O)C1=C(C)N(Cc2ccccc2C(F)(F)F)C(=NCc2cc(OC)c(OC)c(OC)c2)NC1c1cccc(Cl)c1 (configuration not stated)	none (no result: CHRM4 PAM, M4 ag, CHRM4 antagonist)
C[C@H]1CN([C@@H](C)CO)C(=O)CCCn2nncc2CO[C@@H]1CN(C)Cc1ccc2cccnc2c1	none (no result: CHRM4 PAM, M4 ag, CHRM4 antagonist)
CCNC(=O)N1CCN(c2ccc(N3CCN(C(=O)NCC)[C@H](C)C3)c(C)c2)[C@@H](C)C1	none (no result: CHRM4 PAM, M4 ag, CHRM4 antagonist)
Cc1cc(N/N=C/c2ccc(O)c(C)c2O)nc(-c2ccccc2O)n1	TAAR1 antagonist 56.6
Cc1cc(C)n(-c2nnc(C)n2/N=C/c2cc(Br)ccc2OCc2ccccc2)n1	CHRM4 antagonist 26
CCCCN(C(=O)C1CCCC1)c1c(N)n(CC(C)C)c(=O)[nH]c1=O	CHRM4 PAM 27
CCCCCCn1cc(CN2CC(N3CCCC3)CS2(=O)=O)nn1 (configuration not stated)	none
Cc1ccc(S(=O)(=O)NC(=O)C2(C)CCN2C(=O)c2c(C)noc2C)cc1 (configuration not stated)	none
O=C(NCc1ccccc1)C(c1ccccc1)N(Cc1cccs1)C(=O)c1cnccn1 (configuration not stated)	TAAR1 antagonist 62
COCC(=O)N1C[C@H]2CON(C)[C@H]2C[C@H]1c1cccc(-c2cc(Cl)cc(Cl)c2)c1	none (no result: CHRM4 PAM, M4 ag, CHRM4 antagonist)
CC(=O)OC1CCC2(C)C(COc3ccc4ccc(=O)oc4c3)C(C)(O)CCC2C1(C)C (configuration not stated)	TAAR1 antagonist 56
COc1ccc(-n2c(-c3ccc(Cl)cc3)c[n+]3c2CCc2ccccc2-3)cc1	none
Cc1cccc(N(C)C(=O)C2CCCN2S(=O)(=O)c2cccc3nsnc23)c1 (configuration not stated)	CHRM4 antagonist 29
c1ccc(C2[C@H]3CN(CC4CCCCC4)[C@H](c4ccccc4)C34CC2(c2cccnc2)C4)cc1 (some centres not stated)	CHRM4 antagonist 31
CCCc1cc(=O)[nH]c(SCC(=O)N(C)CC(=O)Nc2ccc(C)cc2)n1	CHRM4 PAM 26.2
C=CC[C@]12C[C@@]3(O[C@H](c4ccccn4)N=C3C[C@H](c3ccc(OC)cc3)[C@H]1C)N(C1CCN(Cc3ccccc3)CC1)C2=O	none (no result: CHRM4 PAM, M4 ag, CHRM4 antagonist)
CNC(=O)c1cc(Oc2ccc(NC(=O)Nc3ccc(Cl)c(C(F)(F)F)c3)cc2)ccn1	TAAR1 agonist 44, CHRM4 antagonist 32
O=C1N(c2ccccc2)c2ccccc2[C@]12C[C@H](O)CO2	none
CN(c1ccc(NC(=O)Cc2c[nH]c3ccccc23)cc1)c1ccccn1	none (no result: CHRM4 PAM, M4 ag, CHRM4 antagonist)
O=C(Nc1c(-c2ccccc2)nc2ccccn12)c1ccco1	none
COc1ccc(S(=O)(=O)c2nnn(-c3cccc(Cl)c3)c2N)cc1	TAAR1 agonist 46.2
CCCC(c1nnnn1Cc1ccco1)N1CCN(C(=O)c2ccco2)CC1 (configuration not stated)	CHRM4 PAM 19.8
Cc1cccc(NC(=O)C2(c3ccccc3)CCOCC2)c1	none
O=C(C[C@H]1C/C=C\C[C@H](Cc2ccc(F)cc2)C(=O)O[C@@H](c2ccccc2)CNC1=O)N[C@H](CO)Cc1ccccc1	M4 ag 39, TAAR1 agonist 55
COc1ccccc1-c1oc2ccccc2c1C#CC1(N)CCCCC1	TAAR1 agonist 38.2
CCOC(=O)/C(=C\c1ccc(Cl)cc1)c1nc2sc(C)c(C)c2c(=O)[nH]1	TAAR1 antagonist 92
O=C1C2C3C=CC(C4CC34)C2C(=O)N1/N=C/c1ccc(-c2ccc(F)cc2[N+](=O)[O-])o1 (configuration not stated)	none
O=C(CNC(=O)c1ccccc1)N/N=C/C=C/c1ccccc1	TAAR1 agonist 42.0
Cc1ccccc1NC(=O)CCC(=O)N/N=C/c1ccc(F)cc1	CHRM4 PAM 24.9
COC(=O)c1sc(NC(=S)NC(=O)c2ccc(F)cc2)nc1C	none (no result: CHRM4 PAM, M4 ag, CHRM4 antagonist)
Cc1ccc(NC(=O)C[n+]2ccn(C3=C([O-])c4ccccc4C3=O)c2)cc1	TAAR1 agonist 43.2
CC(=O)Nc1cccc(-c2nc3ccccc3n2C(C)C(=O)NC(C)(C)C)c1 (configuration not stated)	none
COc1ccc(CN([C@H](CO)CC(C)C)S(=O)(=O)N(Cc2ccccc2)[C@H](CO)CC(C)C)cc1	CHRM4 antagonist 41
COCCNc1nnc(SCC(=O)NNC(=O)c2ccccc2)s1	CHRM4 PAM 18.8
Cc1ccc(S(=O)(=O)Nc2ccccc2C(=O)Nc2nc(-c3ccc(F)cc3)cs2)cc1	TAAR1 antagonist 75
CC(C)C[C@H]1CNC(=O)C(=O)N1C[C@@H]1CCCN1C[C@H](Cc1ccccc1)N1C[C@H](Cc2ccccc2)N(CCc2ccccc2)C(=O)C1=O	none
COc1ccc(CC2(CO)CCN(C(C)Cc3ccc(Cl)cc3)CC2)cc1 (configuration not stated)	none
Clc1ccc2[nH]c3c(NCCN4CCOCC4)ncnc3c2c1	none
CNC(=O)Nc1ccccc1C(=O)NCc1ccccc1	CHRM4 antagonist 87
Cc1cc2c(nc1C)CCCN2S(=O)(=O)c1ccc(F)cc1	none (no result: CHRM4 PAM, M4 ag, CHRM4 antagonist)
O=C(N[C@H](C(=O)N1CCC[C@H]1C(=O)NCCc1ccccc1Cl)c1ccccc1)C1CC1	none (no result: CHRM4 PAM, M4 ag, CHRM4 antagonist)
COC(=O)Cc1nnn2c1CC(OC)c1cc(Br)ccc1-2 (configuration not stated)	none (no result: CHRM4 PAM, M4 ag, CHRM4 antagonist)
CNC(=O)c1[nH]cnc1C(=O)NCC(=O)OCc1ccccc1	none
Cc1nn(-c2ccccc2)c2c1C(O)n1c(nc3ccccc31)S2 (configuration not stated)	TAAR1 antagonist 50
CCOCCn1ccc2c(OCC(=O)Nc3ccccc3OC)cccc2c1=O	TAAR1 antagonist 58
CCN(Cc1ccccc1)S(=O)(=O)c1ccc(C(=O)N(CCCN(C)C)c2nc3ccc(F)cc3s2)cc1	TAAR1 agonist 41
O=C(Nc1ccc(Cl)c([N+](=O)[O-])c1)C(Sc1ccccc1)c1ccccc1 (configuration not stated)	TAAR1 antagonist 57.3
CCOC(=O)[C@]12CCC=C1N(Cc1ccc(Cl)cc1Cl)C(=O)[C@H](CC(=O)NCc1cccs1)C2	none

Source: PubChem
